Measured values as given in the M2OR odorant receptor database.
Positions count from the first letter of the chain named.

Columns and labels:
Conditions in all cases: stereoisomer not certain
OR2T11 (Homo sapiens) = target: T1, OR2T11 (Homo sapiens) (UniProt Q8NH01)
T1 sequence (whole entry): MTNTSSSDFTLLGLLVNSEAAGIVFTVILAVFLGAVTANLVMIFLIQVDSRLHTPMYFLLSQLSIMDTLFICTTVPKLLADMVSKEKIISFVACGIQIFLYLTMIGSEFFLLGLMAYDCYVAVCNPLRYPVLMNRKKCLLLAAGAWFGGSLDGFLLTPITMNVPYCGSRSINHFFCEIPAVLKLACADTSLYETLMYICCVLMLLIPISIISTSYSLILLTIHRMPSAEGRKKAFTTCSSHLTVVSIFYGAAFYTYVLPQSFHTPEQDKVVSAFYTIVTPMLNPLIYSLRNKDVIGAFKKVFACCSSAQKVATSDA
How it was run: (§1)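 Values were gathered from published papers (main text and supplementary material), with extra details requested from the original authors when needed, and checked for typos and inconsistencies. Each receptor–molecule pair is called responsive (active) if the original authors judged the measured signal statistically different from baseline, and non-responsive (inactive) otherwise. Assay methods varied by source, often transient mammalian cell-line luciferase assays. Recorded details include cell line, G-protein, co-transfected protein and tags.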

OR2T12 (Homo sapiens) = target: T2, OR2T12 (Homo sapiens) (UniProt Q8NG77)
T2 sequence (whole entry): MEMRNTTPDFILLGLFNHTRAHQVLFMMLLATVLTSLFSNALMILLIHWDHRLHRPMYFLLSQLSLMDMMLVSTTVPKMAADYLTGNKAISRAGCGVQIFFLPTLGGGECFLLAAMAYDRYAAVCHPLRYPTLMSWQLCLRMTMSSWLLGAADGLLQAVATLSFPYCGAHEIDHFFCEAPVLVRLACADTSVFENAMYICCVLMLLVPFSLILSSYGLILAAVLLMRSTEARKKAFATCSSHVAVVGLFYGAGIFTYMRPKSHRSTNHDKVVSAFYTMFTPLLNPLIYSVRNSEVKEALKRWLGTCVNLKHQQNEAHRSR
How it was run: as §1

OR2T2 (Homo sapiens) = target: T3, OR2T2 (Homo sapiens) (UniProt Q6IF00)
T3 sequence (whole entry): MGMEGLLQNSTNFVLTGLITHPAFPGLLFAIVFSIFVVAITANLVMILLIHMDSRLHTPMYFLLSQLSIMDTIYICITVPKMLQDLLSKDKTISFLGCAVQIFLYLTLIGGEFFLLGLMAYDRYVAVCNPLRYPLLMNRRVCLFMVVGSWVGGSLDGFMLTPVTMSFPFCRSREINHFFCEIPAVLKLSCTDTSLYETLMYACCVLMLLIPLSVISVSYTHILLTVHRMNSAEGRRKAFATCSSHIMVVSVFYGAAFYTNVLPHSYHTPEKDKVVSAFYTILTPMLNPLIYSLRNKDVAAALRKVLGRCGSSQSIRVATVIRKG
How it was run: as §1

OR2T27 (Homo sapiens) = target: T4, OR2T27 (Homo sapiens) (UniProt Q8NH04)
T4 sequence (whole entry): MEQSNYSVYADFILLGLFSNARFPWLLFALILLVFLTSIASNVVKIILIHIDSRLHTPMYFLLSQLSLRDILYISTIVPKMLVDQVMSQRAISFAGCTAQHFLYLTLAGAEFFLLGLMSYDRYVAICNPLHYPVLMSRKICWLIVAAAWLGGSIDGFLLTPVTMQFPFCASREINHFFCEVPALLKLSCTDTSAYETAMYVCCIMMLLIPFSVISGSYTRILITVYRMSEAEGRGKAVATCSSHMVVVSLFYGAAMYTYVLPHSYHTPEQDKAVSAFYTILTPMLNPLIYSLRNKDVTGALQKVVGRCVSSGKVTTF
How it was run: as §1

OR2T29 (Homo sapiens) = target: T5, OR2T29 (Homo sapiens) (UniProt Q8NH02)
T5 sequence (whole entry): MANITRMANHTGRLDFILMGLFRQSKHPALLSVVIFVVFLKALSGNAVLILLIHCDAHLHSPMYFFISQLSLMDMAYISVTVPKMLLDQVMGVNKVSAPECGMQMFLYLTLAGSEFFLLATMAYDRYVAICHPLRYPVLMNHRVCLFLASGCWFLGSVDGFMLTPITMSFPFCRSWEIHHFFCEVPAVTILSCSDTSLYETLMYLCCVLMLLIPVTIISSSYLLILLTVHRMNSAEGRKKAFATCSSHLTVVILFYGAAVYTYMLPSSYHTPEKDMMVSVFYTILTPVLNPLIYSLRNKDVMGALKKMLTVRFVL
How it was run: as §1

OR2T3 (Homo sapiens) = target: T6, OR2T3 (Homo sapiens) (UniProt Q8NH03)
T6 sequence (whole entry): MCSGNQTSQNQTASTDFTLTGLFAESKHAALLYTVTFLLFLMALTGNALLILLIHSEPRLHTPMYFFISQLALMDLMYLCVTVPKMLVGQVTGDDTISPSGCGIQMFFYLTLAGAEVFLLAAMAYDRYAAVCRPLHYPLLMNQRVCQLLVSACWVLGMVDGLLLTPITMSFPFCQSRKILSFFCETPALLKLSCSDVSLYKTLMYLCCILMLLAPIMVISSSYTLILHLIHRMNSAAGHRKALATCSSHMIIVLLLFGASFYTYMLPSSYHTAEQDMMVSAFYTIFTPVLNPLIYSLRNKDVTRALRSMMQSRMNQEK
How it was run: as §1

OR2T33 (Homo sapiens) = target: T7, OR2T33 (Homo sapiens) (UniProt Q8NG76)
T7 sequence (whole entry): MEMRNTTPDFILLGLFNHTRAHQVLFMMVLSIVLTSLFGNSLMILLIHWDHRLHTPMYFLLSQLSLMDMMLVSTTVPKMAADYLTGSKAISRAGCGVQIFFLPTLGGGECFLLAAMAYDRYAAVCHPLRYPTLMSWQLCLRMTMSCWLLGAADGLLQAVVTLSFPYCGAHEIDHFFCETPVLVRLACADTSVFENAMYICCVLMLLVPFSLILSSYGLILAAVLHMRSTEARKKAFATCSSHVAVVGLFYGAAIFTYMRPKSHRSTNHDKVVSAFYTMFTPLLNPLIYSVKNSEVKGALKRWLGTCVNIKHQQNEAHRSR
How it was run: as §1

OR2T34 (Homo sapiens) = target: T8, OR2T34 (Homo sapiens) (UniProt Q8NGX1)
T8 sequence (whole entry): T6 sequence (whole entry) with Y109H, T202M, M204T, A214T, H239R, P267R
How it was run: as §1

OR2T35 (Homo sapiens) = target: T9, OR2T35 (Homo sapiens) (UniProt Q8NGX2)
T9 sequence (whole entry): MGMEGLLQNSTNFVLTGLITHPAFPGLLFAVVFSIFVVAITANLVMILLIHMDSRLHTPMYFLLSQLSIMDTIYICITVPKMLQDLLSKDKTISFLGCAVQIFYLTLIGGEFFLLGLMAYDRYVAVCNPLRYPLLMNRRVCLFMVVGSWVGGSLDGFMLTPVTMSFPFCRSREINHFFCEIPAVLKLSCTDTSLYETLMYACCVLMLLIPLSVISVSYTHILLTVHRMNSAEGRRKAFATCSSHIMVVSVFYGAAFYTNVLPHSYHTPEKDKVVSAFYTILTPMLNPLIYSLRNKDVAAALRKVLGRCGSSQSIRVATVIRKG
How it was run: as §1

OR2T4 (Homo sapiens) = target: T10, OR2T4 (Homo sapiens) (UniProt Q8NH00)
T10 sequence (whole entry): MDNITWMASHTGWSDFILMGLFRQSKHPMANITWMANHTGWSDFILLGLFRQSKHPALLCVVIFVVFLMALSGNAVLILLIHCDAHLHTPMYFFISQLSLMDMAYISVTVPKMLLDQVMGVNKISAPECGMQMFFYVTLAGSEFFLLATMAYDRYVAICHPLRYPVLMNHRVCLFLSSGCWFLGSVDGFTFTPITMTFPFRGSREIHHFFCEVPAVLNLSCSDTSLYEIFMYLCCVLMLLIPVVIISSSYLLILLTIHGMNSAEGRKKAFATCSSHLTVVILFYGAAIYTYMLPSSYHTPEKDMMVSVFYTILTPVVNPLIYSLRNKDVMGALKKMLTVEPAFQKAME
How it was run: as §1

OR2T5 (Homo sapiens) = target: T11, OR2T5 (Homo sapiens) (UniProt Q6IEZ7)
T11 sequence (whole entry): T5 sequence (whole entry) with R13K, Q24R
How it was run: as §1

OR2T6 (Homo sapiens) = target: T12, OR2T6 (Homo sapiens) (UniProt Q8NHC8)
T12 sequence (whole entry): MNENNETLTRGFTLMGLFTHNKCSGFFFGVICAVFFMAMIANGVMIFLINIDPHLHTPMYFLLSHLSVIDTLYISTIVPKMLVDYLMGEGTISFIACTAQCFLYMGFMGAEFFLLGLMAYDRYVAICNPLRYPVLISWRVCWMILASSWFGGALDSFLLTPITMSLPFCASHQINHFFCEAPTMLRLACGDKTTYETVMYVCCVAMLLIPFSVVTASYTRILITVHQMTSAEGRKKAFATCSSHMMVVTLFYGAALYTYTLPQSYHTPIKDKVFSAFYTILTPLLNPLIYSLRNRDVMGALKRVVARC
How it was run: as §1

OR2T2 L104F L262Q = tested on: T13, OR2T2 L104F L262Q
T13 sequence (whole entry): T3 sequence (whole entry) with L104F, L262Q
How it was run: as §1

OR2T2 L104F = tested on: T14, OR2T2 L104F
T14 sequence (whole entry): T3 sequence (whole entry) with L104F
How it was run: as §1

OR2T2 Q313H = tested on: T15, OR2T2 Q313H
T15 sequence (whole entry): T3 sequence (whole entry) with Q313H
How it was run: as §1

OR2T3 L256F = tested on: T16, OR2T3 L256F
T16 sequence (whole entry): T6 sequence (whole entry) with L256F
How it was run: as §1

OR2T3 R298C = tested on: T17, OR2T3 R298C
T17 sequence (whole entry): T6 sequence (whole entry) with R298C
How it was run: as §1

OR2T3 Y109H = tested on: T18, OR2T3 Y109H
T18 sequence (whole entry): T6 sequence (whole entry) with Y109H
How it was run: as §1

OR2T5 K13R K41M G45E = tested on: T19, OR2T5 K13R K41M G45E
T19 sequence (whole entry): T5 sequence (whole entry) with Q24R, K41M, G45E
How it was run: as §1

OR2T5 K13R L134F = tested on: T20, OR2T5 K13R L134F
T20 sequence (whole entry): T5 sequence (whole entry) with Q24R, L134F
How it was run: as §1

Measured: odorant receptor agonist call

CCCCCC(S)C(C)CO (stereo unspecified)
not listed: OR2T2 L104F L262Q | OR2T2 L104F | OR2T2 Q313H | OR2T3 L256F | OR2T3 R298C | OR2T3 Y109H | OR2T5 K13R K41M G45E | OR2T5 K13R L134F
inactive: all other assays above

C=CC(C)(CCC=C(C)C)OC(C)=O (stereo unspecified)
inactive: OR2T34 (Homo sapiens)

COC1CC2CC1C1CC(C=O)CC21 (stereo unspecified)
inactive: OR2T34 (Homo sapiens)

CC(=O)C=CC1=C(C)CCCC1(C)C
inactive: OR2T34 (Homo sapiens)

COc1ccc(C)cc1
inactive: OR2T34 (Homo sapiens)

CCCCCC(=O)C(C)C(C)=O (stereo unspecified)
not listed: OR2T2 L104F L262Q | OR2T2 L104F | OR2T2 Q313H | OR2T3 L256F | OR2T3 R298C | OR2T3 Y109H | OR2T5 K13R K41M G45E | OR2T5 K13R L134F
inactive: all other assays above

CCC1OC(=O)C(O)=C1C (stereo unspecified)
inactive: all assays above

CC(C)CCCC(C)(C)O
inactive: OR2T34 (Homo sapiens)

CC1=CCC2CC1C2(C)C (stereo unspecified)
inactive: OR2T34 (Homo sapiens)
active: OR2T4 (Homo sapiens)

CCC=C(C)C(O)CCCCC (stereo unspecified)
inactive: OR2T34 (Homo sapiens)

Cc1ccc(C(C)C)cc1O
inactive: OR2T34 (Homo sapiens)

CCC(=O)C=CC1C(C)=CCCC1(C)C (stereo unspecified)
inactive: OR2T34 (Homo sapiens)

CCCCCC1C(=O)CCC1CC(=O)OC (stereo unspecified)
inactive: OR2T34 (Homo sapiens)

C=CCOC(=O)COCCC(C)C
inactive: OR2T34 (Homo sapiens)
